The source of these data is ChEMBL document CHEMBL1147356, “Structure and stereochemistry of pectinolides A-C, novel antimicrobial and cytotoxic 5,6-dihydro-alpha-pyrones from Hyptis pectinata” (1993).

One may read the MIC as the smallest concentration in the dilution series that meets the test's criterion for growth inhibition. High values mean weaker potency, low ones greater potency.

Molecules are shown by their SMILES. Values after ≈ are worked out from the molar mass of the structure shown. Active and inactive are the calls of the source.

The subject of assay [1] is Staphylococcus aureus. The assay can be described thus: Antibacterial activity against Staphylococcus aureus ATCC 6538 after overnight incubation at 37 degC by twofold serial dilution technique. The class given is functional. The method, boiled down: (§1)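 Twofold broth dilution MIC. Sample at 1 mg/ml in MeOH-H2O (1:1), 0.5 ml added to 4.5 ml nutrient broth, then doubling dilutions from 100 to 0.2 μg/ml. Each tube inoculated to 10⁶ organisms/ml final. Duplicate per organism, with solvent and streptomycin control broths.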

For assay [2], the system named is Bacillus subtilis. The assay can be described thus: Antibacterial activity against Bacillus subtilis ATCC 6633 at 1 mg/ml after 24 hrs at 37 degC by agar hole-plate diffusion assay. Conditions: ATCC 6633, 24 h, read-out: IZ. The class given is functional. The method, boiled down: (§2)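 Agar hole-plate diffusion. Agar plates (15 ml) seeded with 1 ml overnight broth culture (10⁶ bacteria/ml); 11 mm holes filled with 100 μl of pure compound at 1 mg/ml. Streptomycin sulfate (1 mg/ml) as positive control. Duplicate per organism, 24 h at 37°. Inhibition zone diameters measured.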

Assay [3] deals with Candida albicans. Nature of the assay: Antifungal activity against Candida albicans ATCC 10231 at < 100 ug/ml after 24 hrs at 25 degC by agar hole-plate diffusion assay. It is filed as functional, organism-based.
For assay [4], the system named is Pseudomonas aeruginosa. The assay can be described thus: Antibacterial activity against Pseudomonas aeruginosa ATCC 9027 by agar diffusion technique. It is filed as functional. On the technique in general: A growth-free zone around the sample is the usual read-out of agar diffusion tests.
Assay [5] concerns Pseudomonas aeruginosa. The assay can be described thus: Antibacterial activity against Pseudomonas aeruginosa ATCC 9027 at < 100 ug/ml after 24 hrs at 37 degC by agar hole-plate diffusion assay. The class given is functional, organism-based.
The test system of assay [6] is Staphylococcus aureus. Nature of the assay: Antibacterial activity against Staphylococcus aureus ATCC 6538 at 1 mg/ml after 24 hrs at 37 degC by agar hole-plate diffusion assay. It is filed as functional. The conditions noted are these: ATCC 6538, 24 h, read-out: IZ. An outline of the steps:
as §2

Assay [7] concerns Bacillus subtilis. The assay can be described thus: Antibacterial activity against Bacillus subtilis ATCC 6633 after overnight incubation at 37 degC by twofold serial dilution technique. It is filed as functional. An outline of the steps:
as §1

Assay [8] concerns Escherichia coli. The assay can be described thus: Antibacterial activity against Escherichia coli ATCC 8739 at < 100 ug/ml after 24 hrs at 37 degC by agar hole-plate diffusion assay. The class given is functional, organism-based.
Assay [9] concerns Candida albicans. Nature of the assay: Antifungal activity against Candida albicans ATCC 10231 by agar diffusion technique. It is filed as functional.
The test system of assay [10] is Escherichia coli. The assay can be described thus: Antibacterial activity against Escherichia coli ATCC 8739 by agar diffusion technique. It is filed as functional.
Assay [11] deals with ZR-75-1. The assay can be described thus: Cytotoxicity against human ZR-75-1 cells after 72 hrs by sulforhodamine B assay. It is filed as functional. Conditions: ZR-75-1, 72 h, read-out: ED50 (the source's name). The method, boiled down: (§3)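 Log-phase cells treated with five sample concentrations (20.0–0.032 μg/ml) in DMSO for 72 h at 37°, 5% CO₂, 100% humidity. Sulforhodamine B staining quantified cells per well; results given as ED50.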

In assay [12] the test system is SK-MEL-2. The assay can be described thus: Cytotoxicity against human SK-MEL-2 cells after 72 hrs by sulforhodamine B assay. Conditions: SK-MEL-2, 72 h, read-out: ED50 (the source's name). The class given is functional. The method, boiled down: as §3
Assay [13] relates to HT-1080. The assay can be described thus: Cytotoxicity against human HT1080 cells after 48 hrs by sulforhodamine B assay. The class given is functional. Conditions: HT-1080, 48 h, read-out: ED50 (the source's name). The method, boiled down:
(§4)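 Log-phase cells exposed to five concentrations (20.0–0.032 μg/ml) of sample in DMSO for 48 h at 37°, 5% CO₂, 100% humidity. Cell quantity per well determined by sulforhodamine B staining; ED50 reported.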
On the technique in general: The SRB assay estimates cell density from bound dye.

Assay [14] is described as follows: Cytotoxicity against human LUC1 cells after 48 hrs by sulforhodamine B assay. The class given is functional. The conditions noted are these: LUC1, 48 h, read-out: ED50 (the source's name). An outline of the steps: as §4
The nature of assay [15]: Cytotoxicity against vinblastine-resistant human KBV1 cells after 72 hrs by sulforhodamine B assay. It is filed as functional. The conditions noted are these: KB-V1, 72 h, read-out: ED50 (the source's name). An outline of the steps: as §3
Assay [16] has as its system P388. Nature of the assay: Cytotoxicity against mouse P388 cells after 48 hrs by sulforhodamine B assay. The class given is functional. Conditions: P388, 48 h, read-out: ED50 (the source's name). An outline of the steps:
as §4

Assay [17] is described as follows: Cytotoxicity against human BC1 cells after 72 hrs by sulforhodamine B assay. It is filed as functional. Conditions: BC1, 72 h, read-out: ED50 (the source's name). An outline of the steps: as §3
Assay [18] deals with A-431. Nature of the assay: Cytotoxicity against human A431 cells after 72 hrs by sulforhodamine B assay. It is filed as functional. The conditions noted are these: A-431, 72 h, read-out: ED50 (the source's name). An outline of the steps: as §3
Assay [19] deals with KB. Nature of the assay: Cytotoxicity against human KB cells after 72 hrs by sulforhodamine B assay. The class given is functional. The conditions noted are these: read-out: ED50 (the source's name). The method, boiled down: as §3
Assay [20] relates to LNCaP. The assay can be described thus: Cytotoxicity against human LNCAP cells after 72 hrs by sulforhodamine B assay. It is filed as functional. The conditions noted are these: read-out: ED50 (the source's name). The method, boiled down:
as §3

The subject of assay [21] is Bacillus subtilis. Nature of the assay: Antibacterial activity against Bacillus subtilis ATCC 6633 at < 100 ug/ml after 24 hrs at 37 degC by agar hole-plate diffusion assay. The class given is functional, organism-based.
In assay [22] the test system is Staphylococcus aureus. The assay can be described thus: Antibacterial activity against Staphylococcus aureus ATCC 6538 at < 100 ug/ml after 24 hrs at 37 degC by agar hole-plate diffusion assay. It is filed as functional, organism-based.
A short description of assay [23]: Cytotoxicity against human Col2 cells after 72 hrs by sulforhodamine B assay. Conditions: Col2, 72 h, read-out: ED50 (the source's name).

In the case of `CCCC[C@H](OC(=O)CCl)[C@@H](OC(C)=O)[C@H](OC(C)=O)[C@@H]1OC(=O)C=C[C@@H]1OC(C)=O`, the MIC came to 75 µg/mL (≈ 162 µM) in [1]; 300 µg/mL (≈ 648 µM) in assay [4]; 50 µg/mL (≈ 108 µM) in [7]; 200 µg/mL (≈ 432 µM) in assay [9]; 300 µg/mL (≈ 648 µM) in assay [10]. The zone of inhibition at 1000 µg/mL in assay [2] amounted to 7 mm; in [6], 5 mm. Besides, the result in assay [3], in [5] and in assay [8] was inactive.

Take `CCCC[C@@H](/C=C\[C@@H]1OC(=O)C[C@@H](OC)[C@@H]1O)OC(C)=O`: the EC50 in [11] was greater than 20 µg/mL; in [12] it was greater than 20 µg/mL; in [13] it was greater than 20 µg/mL; in assay [14], greater than 20 µg/mL; in assay [15] it was greater than 20 µg/mL; in [16], greater than 5 µg/mL. Besides, the EC50 in assay [17], in [18], in assay [19] and in assay [20] was greater than 20 µg/mL throughout. Also, the MIC in assay [1] is greater than 100 µg/mL; in assay [4] it was greater than 500 µg/mL; in [7] it was greater than 100 µg/mL; in assay [9], greater than 500 µg/mL; in assay [10], greater than 500 µg/mL. In addition, the result in assay [3], in [5], in [8] and in assay [21] was inactive.

In the case of `CC(=O)O[C@@H](C)[C@@H](/C=C/[C@@H]1O[C@@H]1[C@H]1CC=CC(=O)O1)OC(C)=O`, the result in assay [22] and in assay [21] was inactive. For the same molecule, the EC50 in assay [11] is 4.7 µg/mL (≈ 14.5 µM); in assay [12], 4.1 µg/mL (≈ 12.6 µM); in assay [13] it was 5.7 µg/mL (≈ 17.6 µM); in assay [14], 3.3 µg/mL (≈ 10.2 µM); in assay [15], 3.4 µg/mL (≈ 10.5 µM); in assay [16] it was 0.4 µg/mL (≈ 1.23 µM). Moreover, the EC50 in assay [17] came out at 4.8 µg/mL (≈ 14.8 µM); in assay [18], 1.9 µg/mL (≈ 5.86 µM); in assay [19] it was 2.9 µg/mL (≈ 8.94 µM); in assay [20], 1.8 µg/mL (≈ 5.55 µM).

For `CCCC[C@H](OC(C)=O)[C@@H](O)[C@H](O)[C@@H]1OC(=O)C=C[C@@H]1OC(C)=O`, the EC50 was 6.2 µg/mL (≈ 18 µM) in assay [11]; 6 µg/mL (≈ 17.4 µM) in [12]; 6.7 µg/mL (≈ 19.5 µM) in assay [13]; 5.1 µg/mL (≈ 14.8 µM) in assay [23]; 8.8 µg/mL (≈ 25.6 µM) in [14]; greater than 20 µg/mL in assay [15]. The EC50 was determined as 0.5 µg/mL (≈ 1.45 µM) in assay [16]; 9.9 µg/mL (≈ 28.7 µM) in [17]; 4.5 µg/mL (≈ 13.1 µM) in assay [18]; 5.9 µg/mL (≈ 17.1 µM) in assay [19]; 4.5 µg/mL (≈ 13.1 µM) in assay [20]. For the same molecule, the MIC in assay [1] was 75 µg/mL (≈ 218 µM); in [4], 300 µg/mL (≈ 871 µM); in [7] it was 50 µg/mL (≈ 145 µM); in assay [9], 200 µg/mL (≈ 581 µM); in assay [10], 300 µg/mL (≈ 871 µM). The zone of inhibition at 1000 µg/mL stood at 7 mm in assay [2] and 4 mm in assay [6]. The result in assay [3], in [5] and in assay [8] was inactive.

Consider `CCCC[C@H](OC(C)=O)[C@@H](OC(C)=O)[C@H](OC(C)=O)[C@@H]1OC(=O)C=C[C@@H]1OC(C)=O`, for which the EC50 in assay [11] came to 7.8 µg/mL (≈ 18.2 µM); in assay [12], 4.5 µg/mL (≈ 10.5 µM); in assay [13] it was 8.4 µg/mL (≈ 19.6 µM); in assay [14], 7.6 µg/mL (≈ 17.7 µM); in assay [15] it was 6.3 µg/mL (≈ 14.7 µM); in assay [16], 0.4 µg/mL (≈ 0.934 µM). The EC50 in assay [17] was determined as 7 µg/mL (≈ 16.3 µM); in assay [18], 2.6 µg/mL (≈ 6.07 µM); in assay [19], 4.4 µg/mL (≈ 10.3 µM); in assay [20], 1.9 µg/mL (≈ 4.43 µM). For the same molecule, the MIC in [1] was determined as 100 µg/mL (≈ 233 µM); in assay [4], 200 µg/mL (≈ 467 µM); in assay [7] it was 50 µg/mL (≈ 117 µM); in assay [9], 500 µg/mL (≈ 1170 µM); in [10] it was 300 µg/mL (≈ 700 µM). Further, the zone of inhibition at 1000 µg/mL in [2] was 5 mm; in assay [6], 4 mm. The result in assay [3], in assay [5] and in assay [8] was inactive.
